Measurements as given in ChEMBL document CHEMBL1134797, “Synthesis and structural studies of aza analogues of functionalized amino acids: new anticonvulsant agents” (2001).

Key:
Rattus norvegicus [1] = test: Evaluated against Maximal electroshock seizure test in rat after po administration
Mus musculus [2] = test: Tested against subcutaneous pentylenetetrazole (Metrazol) seizure test in mice after ip administration; format: functional
Method in brief: (§1)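 Given intraperitoneally to mice. […] Seizure protection scored in the maximal electroshock test or against subcutaneous pentylenetetrazole (Metrazol). Neurologic toxicity scored on the rotorod.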

Rattus norvegicus [3] = test: Evaluated against neurological toxicity determined from the rotarod test in rat after po administration
Mus musculus [4] = test: Evaluated against Maximal electroshock seizure test in mice after ip administration; format: functional
Method in brief: as §1

Mus musculus [5] = test: Evaluated against neurological toxicity determined from the rotarod test in mice after ip administration; format: functional
Method in brief: as §1

[6] = Protective index (TD50/ED50) value of the compound; format: functional
Method in brief: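 Protective index taken as rotorod TD50 divided by maximal electroshock ED50, both in mg/kg and both from dose–effect data at the time of peak effect.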

Row | SMILES | ED50 (Rattus norvegicus [1]) [mg/kg] | ED50 (Mus musculus [2]) [mg/kg] | TD50 (Rattus norvegicus [3]) [mg/kg] | ED50 (Mus musculus [4]) [mg/kg] | TD50 (Mus musculus [5]) [mg/kg] | PI [6]
1 | CC(=O)NN(C(=O)NCc1ccccc1)c1ccccc1 | > 30 | >300 | > 30 | > 30 | > 100 | 
2 | CC(=O)NN(C(=O)NCc1ccccc1)c1ccccn1 | < 30 | >100 | > 30 | > 30 | > 100 | 
3 | CCCC(CCC)C(=O)O [VALPROIC ACID] | 400 |  |  | 290 | 480 | 1.3
4 | CCC1(c2ccccc2)C(=O)NC(=O)NC1=O [PHENOBARBITAL] |  |  |  | 22 | 69 | 3.1
5 | O=C1NC(=O)C(c2ccccc2)(c2ccccc2)N1 [PHENYTOIN] | 23 |  |  | 6.5 | 43 | 6.6
6 | CC(=O)NN(C(=O)NCc1ccccc1)c1ncccn1 | ~30 | >300 | > 30 | > 100 | > 100 | 
7 | CC(=O)NNC(=O)NCc1ccccc1 | 95 | >300 | > 160 | > 100 | > 160 | 
8 | CC(=O)NN(C(=O)NCc1ccccc1)c1nccs1 | 6.2 | >200 | > 250 | 22 | 120 | 5.4
9 | CC(=O)NN(C)C(=O)NCc1ccccc1 | > 30 | >300 | > 30 | 89 | > 500 | > 5.6
